# Reference: publication PMC3072167 (Bioorganic & medicinal chemistry letters, 2011)
# “Also recorded” adds a separate entry of the source.
# Experiments:
# [1] = target: chymotrypsin-like (ChT-L) activities of the 20S proteasome (Homo sapiens, UniProt P28074); experiment: Inhibition of chymotrypsin-like; assay type: biochemical; settings: qualitative statements in text
# HeLa Ub^G76V-GFP cells = experiment: Cell based proteasome assay: accumulation of UbG76V-GFP; settings: 7.5 uM for 24 hours; fluorescence microscope
# Method in brief: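 HeLa cells stably expressing UbG76V-GFP, seeded at 10,000 cells per well in growth medium, were cultured with test compound (7.5 uM) for 24 hours. Intracellular UbG76V-GFP accumulation was recorded as green fluorescence by fluorescence microscopy.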
# [2] = target: chymotrypsin-like activity of the proteasome (Homo sapiens, UniProt P28074); experiment: Enzyme kinetic study; assay type: biochemical
# Method in brief: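 The 20S proteasome chymotrypsin-like activity was measured across a range of Suc-Leu-Leu-Val-Tyr-AMC concentrations, with or without 2 μM or 4 μM test compound. Cleaved substrate was read as fluorescence units, and reaction rates were plotted as Lineweaver-Burk plots to derive Km and Vmax. Each point is the average of two independent experiments.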
SMILES,"Inhibition of the chymotrypsin-like activity of the 20S proteasome, in words [1]",further results
"CC1(C)C=C2[C@H]3CC[C@@H]4[C@@]5(C)CCC(=O)C(C)(C)[C@@H]5CC[C@@]4(C)[C@]3(C)CC[C@@]2(C(=O)O)CC1 [moronic acid, reference compound]",only LA inhibited,–
COC(=O)CC[C@@H](C)[C@H]1CC[C@H]2[C@@H]3CC[C@@H]4C[C@H](OC(=O)CCCCCC(=O)O)CC[C@]4(C)[C@H]3CC[C@]12C [Compound 16],loss of inhibitory activity,–
CCOC(=O)CC[C@@H](C)[C@H]1CC[C@H]2[C@@H]3CC[C@@H]4C[C@H](OC(=O)CCCCCC(=O)O)CC[C@]4(C)[C@H]3CC[C@]12C [Compound 17],loss of inhibitory activity,–
CCOC(=O)CC[C@@H](C)[C@H]1CC[C@H]2[C@@H]3CC[C@@H]4C[C@H](O)CC[C@]4(C)[C@H]3CC[C@]12C [Compound 2],loss of inhibitory activity,–
COC(=O)CC[C@@H](C)[C@H]1CC[C@H]2[C@@H]3CC[C@@H]4C[C@H](OC(=O)Cc5cccc(CC(=O)O)c5)CC[C@]4(C)[C@H]3CC[C@]12C [Compound 15],lost the inhibitory activity; also recorded: loss of inhibitory activity,–
C[C@H](CCC(=O)O)[C@H]1CC[C@H]2[C@@H]3CC[C@@H]4C[C@H](OC(=O)CCCCCC(=O)O)CC[C@]4(C)[C@H]3CC[C@]12C [Compound 8],did not inhibit,–
COC(=O)CC[C@@H](C)[C@H]1CC[C@H]2[C@@H]3CC[C@@H]4C[C@H](O)CC[C@]4(C)[C@H]3CC[C@]12C [Compound 1],loss of inhibitory activity,–
"C[C@H]1[C@H](C)CC[C@]2(C(=O)O)CC[C@]3(C)C(=CC[C@@H]4[C@@]5(C)CC[C@H](O)C(C)(C)[C@@H]5CC[C@]43C)[C@H]12 [ursolic acid, reference compound]",only LA inhibited,–
C[C@H](CCC(=O)O)[C@H]1CC[C@H]2[C@@H]3CC[C@@H]4C[C@H](OC(=O)CC5(CC(=O)O)CCCC5)CC[C@]4(C)[C@H]3CC[C@]12C [Compound 10],–,"Accumulation of Ub^G76V-GFP (green fluorescence) in cells (HeLa Ub^G76V-GFP cells): resulted in accumulation of Ub^G76V-GFP; also recorded: inhibited the proteasome; Mode of proteasome inhibition ([2]; Lineweaver-Burk plot, 2 μM and 4 μM compound, substrate Suc-Leu-Leu-Val-Tyr-AMC): noncompetitive inhibitor; Effect on Michaelis-Menten constant (Km) of the substrate ([2]; compound at 2 μM and 4 μM): without affecting; Effect on maximum reaction rate (Vmax) of the proteasomal activity ([2]; compound at 2 μM and 4 μM): reduced"
